PHOSPHO1 block: blocks human PHOSPHO1 phosphatase activity. 290,000 compounds, 1.1% hits. recombinant PHOSPHO1, absorbance phosphatase assay. inhibition, % at 13.3 µM. AID 1565. Q8TCT1; in the data active means inhibition above about 60%
MrgX1 agonist: agonists of human MrgX1 receptor. Q96LB2. MrgX1-HEK293 cells, Fluo-4 calcium fluorescence, agonist mode; hits give high values. B-score at 10 µM. 310,000 compounds, 0.44% hits;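 active means calcium response B-score plate-corrected fluorescence ratio at least 3 library SD, with starting fluorescence B-score inside 5 SD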
Target sequence (Q96LB2 whole entry, looked up): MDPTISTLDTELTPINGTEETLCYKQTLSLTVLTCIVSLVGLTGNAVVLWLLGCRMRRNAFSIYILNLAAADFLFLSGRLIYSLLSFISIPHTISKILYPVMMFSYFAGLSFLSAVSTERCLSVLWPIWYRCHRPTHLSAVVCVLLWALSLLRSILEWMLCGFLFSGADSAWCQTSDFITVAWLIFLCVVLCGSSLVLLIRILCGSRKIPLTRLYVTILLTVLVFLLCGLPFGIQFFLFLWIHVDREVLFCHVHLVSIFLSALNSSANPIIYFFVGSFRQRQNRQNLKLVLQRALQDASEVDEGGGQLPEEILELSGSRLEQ
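Test system: Stable human MrgX1 HEK293 cell line | Schedule: Overnight plating before 1 h dye loading | Read-out basis: Baseline-normalised fluorescence change ratio, B-scored | Detection: Kinetic calcium dye fluorescence, Fluo-4 NW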
RGS4 act: RGS4 potentiation or activation | 310,000 compounds, 0.92% hits | B-score at 10 µM | AID 463111 | HEK293 M3R/inducible RGS4, carbachol calcium flux Fluo4; hits give low values;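 active means B-score of the integrated calcium signal more than 4 SD below the library mean, with starting fluorescence not abnormally high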;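 further: negative B-score means reduced calcium response which marks RGS4 activation or potentiation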
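Also added: carbachol at ECmax as muscarinic agonist stimulus; Assay system: HEK293 cells with stable M3R and inducible RGS4; Timing: overnight RGS4 induction, 30 min dye load 37 °C, 20 min compound RT; Measured by: Fluo4-AM (2 µM) calcium-flux fluorescence, kinetic read.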
RGS4 block: inhibitors of human RGS4; 310,000 compounds, 0.45% hits; P49798; B-score at 10 µM; HEK293 M3R/RGS4 inducible, Fluo-4 calcium flux; hits give high values; triggered by carbachol at its EC20;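 active means B-score, a plate-corrected calcium signal, over three deviations above library mean, with baseline fluorescence within five deviations of library mean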;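 further: RGS4 expression induced by doxycycline in cells with stable M3 receptor; B-score is computed from the integrated fluorescence ratio over baseline after carbachol; higher B-score means a larger calcium signal and so more RGS4 inhibition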
Target sequence (P49798 whole entry, looked up): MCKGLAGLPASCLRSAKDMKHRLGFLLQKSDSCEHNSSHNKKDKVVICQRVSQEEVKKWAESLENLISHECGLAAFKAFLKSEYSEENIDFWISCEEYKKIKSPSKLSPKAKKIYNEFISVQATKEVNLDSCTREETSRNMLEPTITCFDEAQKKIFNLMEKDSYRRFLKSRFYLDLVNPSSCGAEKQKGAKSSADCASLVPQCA
MrgX1 allo act: allosterically activates human MrgX1 receptor signaling. MrgX1-HEK293, Fluo-4 calcium flux, FDSS; hits give high values. B-score at 10 µM. 310,000 compounds, 0.63% hits. AID 588675;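 active means plate-corrected calcium response at least 3 library SD above typical, normal starting fluorescence, not activating the receptor alone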;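 further: compound read alongside a low EC10 to EC30 dose of BAM8-22 agonist; peak minus trough fluorescence over baseline measured at the second addition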
MrgX1 antag: human MrgX1 receptor antagonism, primary screen; Q96LB2; MRGX1-HEK293 calcium flux, Fluo-4, BAM8-22 antagonism; hits give low values; B-score at 10 µM; 310,000 compounds, 1.3% hits; AID 588676;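 active means calcium-response B-score plate-corrected more than 3 library SD below zero, starting fluorescence within 5 deviations, no agonist response on first addition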;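 further: peak minus trough fluorescence over baseline after final BAM8-22 challenge near maximal dose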
Numbers without * were called inactive. Rows were chosen to be rich in hits. Some 4.5% of all compounds tested hit in one or more screens of this group.

`N#CC1=C2SCN(Cc3ccccc3)CN2C(=O)CC1c1cccs1` (stereo not drawn) gave PHOSPHO1 block 68*, MrgX1 agonist inactive, RGS4 act inactive, RGS4 block inactive, MrgX1 allo act inactive and MrgX1 antag inactive.
Cc1ccc(NCc2nc3ccccc3n2C)cc1C was read as PHOSPHO1 block 60*, MrgX1 agonist inactive, RGS4 act inactive, RGS4 block inactive, MrgX1 allo act inactive and MrgX1 antag inactive.
Screening O=C(CCCCCN1C(=O)[C@@H]2Cc3ccccc3CN2C1=O)Nc1cccc(F)c1 returned PHOSPHO1 block 41, MrgX1 agonist inactive, RGS4 act -7.5*, RGS4 block inactive, MrgX1 allo act inactive and MrgX1 antag inactive.
`CC(=O)c1ccc(N/N=C(/C(N)=O)C2=NC(C)(C)Cc3ccccc32)cc1` gave PHOSPHO1 block 3, MrgX1 agonist inactive, RGS4 act inactive, RGS4 block inactive, MrgX1 allo act inactive and MrgX1 antag inactive.
CC1(C)Cc2c(c(N3CCOCC3)nc3sc4c(=O)[nH]cnc4c23)CS1 was read as PHOSPHO1 block 108*, MrgX1 agonist inactive, RGS4 act inactive, RGS4 block inactive, MrgX1 allo act inactive and MrgX1 antag inactive.
Cc1ccc(S(=O)(=O)N2CCC(C(=O)N/N=C/c3cccnc3)CC2)cc1 was read as PHOSPHO1 block 2, MrgX1 agonist inactive, RGS4 act inactive, RGS4 block inactive, MrgX1 allo act inactive and MrgX1 antag -5.2*.
Screening O=C1N(c2ccc3c(c2)OCCO3)C(c2ccccc2)C1(F)F (stereo not drawn) returned PHOSPHO1 block -14, MrgX1 agonist inactive, RGS4 act inactive, RGS4 block inactive, MrgX1 allo act 6.9* and MrgX1 antag inactive.
CCC(=O)N(CCO)Cc1cc2ccc(C)c(C)c2[nH]c1=O was read as PHOSPHO1 block 9, MrgX1 agonist inactive, RGS4 act inactive, RGS4 block inactive, MrgX1 allo act inactive and MrgX1 antag inactive.
Cc1ccc(OCCn2c(=O)n(C)c3ccccc32)cc1 was read as PHOSPHO1 block 16, MrgX1 agonist inactive, RGS4 act -7.2*, RGS4 block inactive, MrgX1 allo act inactive and MrgX1 antag inactive.
N#CCc1c(C#N)c(N)nc(N2CCCC(CO)C2)c1C#N (stereo not drawn) was read as PHOSPHO1 block -39, MrgX1 agonist inactive, RGS4 act inactive, RGS4 block inactive, MrgX1 allo act inactive and MrgX1 antag inactive.
COc1cccc(N/C(N)=N/c2nc(CSc3ccccn3)cc(=O)[nH]2)c1 was read as PHOSPHO1 block -8, MrgX1 agonist inactive, RGS4 act inactive, RGS4 block inactive, MrgX1 allo act inactive and MrgX1 antag inactive.
Screening CCn1c(SCC(=O)Nc2cccc(OC)c2)nnc1-c1ccc(Cl)cc1 returned PHOSPHO1 block 74*, MrgX1 agonist inactive, RGS4 act inactive, RGS4 block inactive, MrgX1 allo act inactive and MrgX1 antag inactive.
`CC(C)c1ccccc1NC(=O)c1cccc(NC(=O)c2ccccc2)c1` gave PHOSPHO1 block 0, MrgX1 agonist inactive, RGS4 act inactive, RGS4 block inactive, MrgX1 allo act inactive and MrgX1 antag inactive.
Screening Cc1cccc(-n2ccnc2SCC(=O)Nc2ccc3c(c2)OCCO3)c1 returned PHOSPHO1 block 14, MrgX1 agonist inactive, RGS4 act inactive, RGS4 block inactive, MrgX1 allo act inactive and MrgX1 antag inactive.
For Cc1ccc(C(=O)NC(=S)NNC(=O)COc2ccc([N+](=O)[O-])cc2)cc1 the results were PHOSPHO1 block -6, MrgX1 agonist inactive, RGS4 act inactive, RGS4 block inactive, MrgX1 allo act 6.9* and MrgX1 antag inactive.
Screening CC(=O)N1CC(C)Oc2ccc(S(=O)(=O)NC(CC(=O)O)c3ccccc3C)cc21 (stereo not drawn) returned PHOSPHO1 block 65*, MrgX1 agonist inactive, RGS4 act inactive, RGS4 block inactive, MrgX1 allo act inactive and MrgX1 antag inactive.
`CCOc1ccc(/C=N/NC(=O)c2cc3c(OC)cc(OC)cc3[nH]2)cc1OC` gave PHOSPHO1 block 25, MrgX1 agonist inactive, RGS4 act inactive, RGS4 block inactive, MrgX1 allo act inactive and MrgX1 antag inactive.
`S=c1[nH]nc(-c2ccccc2)n1C1C=CCCC1` (stereo not drawn) gave PHOSPHO1 block 92*, MrgX1 agonist inactive, RGS4 act inactive, RGS4 block inactive, MrgX1 allo act inactive and MrgX1 antag inactive.
For C=CCn1c(C(C)NC(=O)c2ccc(C)cc2)n[nH]c1=S (stereo not drawn) the results were PHOSPHO1 block -5, MrgX1 agonist inactive, RGS4 act inactive, RGS4 block inactive, MrgX1 allo act inactive and MrgX1 antag inactive.
For Cc1c(N=C/C=C/c2ccccc2)c(=O)n(-c2ccccc2)n1C the results were PHOSPHO1 block -15, MrgX1 agonist inactive, RGS4 act -8.7*, RGS4 block inactive, MrgX1 allo act inactive and MrgX1 antag inactive.
Screening CCN1CCN(Cc2c(O)ccc3c2O/C(=C\c2ccccc2)C3=O)CC1 returned PHOSPHO1 block -114, MrgX1 agonist inactive, RGS4 act -8.3*, RGS4 block inactive, MrgX1 allo act inactive and MrgX1 antag inactive.
For O=C1NC(=S)N/C1=C/c1cccc([N+](=O)[O-])c1O the results were PHOSPHO1 block 29, MrgX1 agonist inactive, RGS4 act inactive, RGS4 block inactive, MrgX1 allo act inactive and MrgX1 antag inactive.
For O=C(O)c1ccc(/C=N/n2cc(-c3ccccc3)[nH]c2=S)cc1 the results were PHOSPHO1 block 97*, MrgX1 agonist inactive, RGS4 act inactive, RGS4 block inactive, MrgX1 allo act inactive and MrgX1 antag inactive.
For COc1cc(/C=N/n2c(-c3ccccc3)n[nH]c2=S)ccc1O the results were PHOSPHO1 block 103*, MrgX1 agonist inactive, RGS4 act inactive, RGS4 block inactive, MrgX1 allo act inactive and MrgX1 antag inactive.
Screening CC1(C)CN(c2cccc(Br)c2)C1=O returned PHOSPHO1 block 20, MrgX1 agonist inactive, RGS4 act inactive, RGS4 block inactive, MrgX1 allo act inactive and MrgX1 antag inactive.
Screening O=C(Cc1cccs1)NCc1cccs1 returned PHOSPHO1 block 15, MrgX1 agonist inactive, RGS4 act inactive, RGS4 block inactive, MrgX1 allo act inactive and MrgX1 antag inactive.

Assay outcomes as filed in PubChem BioAssay.
